{"data": "Results gathered from unrelated publications", "note": "Protocols differ between the studies behind these lines."}
{"SMILES": "Nc1nn2c(-c3ccc(Cl)cc3Cl)cc(-c3ccc(OCc4ccccc4)cc3)nc2c1N=Nc1ccc(F)cc1", "tested on": "Saccharomyces cerevisiae", "test": "microbial killing, broth dilution", "test system": "ATCC9763", "quantity": "MFC", "result": "62.5 µg/mL"}
{"SMILES": "CNC(=S)NN=Cc1ccc([N+](=O)[O-])cc1", "tested on": "Leishmania tropica", "test": "parasite growth", "test system": "J774.A1", "conditions": "72 h, intracellular, amastigote", "quantity": "IC50", "result": "258 µM"}
{"SMILES": "C[C@H]1CNCCCN1c1nccc(-c2noc([C@@]3(C)CCCc4sc(N)c(C#N)c43)n2)n1", "tested on": "BaF3", "test": "cell growth or viability", "conditions": "72 h", "quantity": "EC50", "result": "0.959 µM"}
{"SMILES": "CCOC(=O)C1=C(CN2CCC(C(=O)Nc3cccc(B(O)O)c3)C2)NC(c2nccs2)=NC1c1ccc(F)cc1Br (stereo not drawn)", "tested on": "Hepatitis B virus", "test": "viral replication, inhibitor, qPCR", "test system": "HepDES19", "conditions": "72 h", "quantity": "EC50", "result": "0.9 µM"}
{"SMILES": "C[C@H]1CNCCCN1c1nccc(-c2noc3c2CCC[C@@]32CCCc3sc(N)c(C#N)c32)n1", "tested on": "BaF3", "test": "cell growth or viability", "conditions": "72 h", "quantity": "EC50", "result": "0.188 µM"}
{"SMILES": "O=C1Nc2ccccc2C1=Nc1ccccc1I", "tested on": "L02", "test": "cell growth or viability, MTT", "conditions": "48 h", "quantity": "IC50", "result": "77.5 µM"}
{"SMILES": "C[C@H]1CN(C)CCCN1c1nccc(-c2noc([C@@]3(C)CCCc4sc(N)c(C#N)c43)n2)n1", "tested on": "BaF3", "test": "cell growth or viability", "conditions": "72 h", "quantity": "EC50", "result": "0.41 µM"}
{"SMILES": "O=C1C(=Nc2ccccc2Br)c2ccccc2N1Cc1ccccc1", "tested on": "L02", "test": "cell growth or viability, MTT", "conditions": "48 h", "quantity": "IC50", "result": "66.2 µM"}
{"SMILES": "Cc1nc(NC(=O)N2CCC[C@H]2C(N)=O)sc1-c1ccnc(C(C)(C)C(F)(F)F)c1", "tested on": "MFM-223", "test": "cell growth or viability, ATP luminescence", "conditions": "5 days", "quantity": "EC50", "result": "8.5 µM"}
{"SMILES": "CCOC(=O)C1=C(CN2CCN(Cc3ccc(B4OC(C)(C)C(C)(C)O4)cc3)CC2)NC(c2nccs2)=NC1c1ccc(F)cc1Br (stereo not drawn)", "tested on": "Hepatitis B virus", "test": "viral replication, inhibitor, qPCR", "test system": "HepDES19", "conditions": "72 h", "quantity": "EC50", "result": "1.2 µM"}
{"SMILES": "CNC(=S)NN=Cc1ccc(O)c(OC)c1", "tested on": "Leishmania tropica", "test": "parasite growth, MTT", "conditions": "72 h, promastigote", "quantity": "IC50", "result": "200 µM"}
{"SMILES": "O=C1C(=Nc2ccc(Cl)cc2Br)c2ccccc2N1Cc1ccc([N+](=O)[O-])cc1", "tested on": "L02", "test": "cell growth or viability, MTT", "conditions": "48 h", "quantity": "IC50", "result": "20.4 µM"}
{"SMILES": "Fc1ccc(C=NNC(=S)Nc2cccnc2)cc1", "tested on": "Leishmania tropica", "test": "parasite growth, MTT", "conditions": "72 h, promastigote", "quantity": "IC50", "result": "314 µM"}
{"SMILES": "CCOC(=O)C1=C(CN2CCC[C@@H]2C(=O)Nc2cccc(B(O)O)c2)NC(c2nccs2)=N[C@H]1c1ccc(F)cc1Br", "tested on": "Hepatitis B virus", "test": "viral replication, inhibitor, qPCR", "test system": "HepDES19", "conditions": "72 h", "quantity": "EC50", "result": "0.12 µM"}
{"SMILES": "Cc1cccc(N=C2C(=O)Nc3ccccc32)c1", "tested on": "L02", "test": "cell growth or viability, MTT", "conditions": "48 h", "quantity": "IC50", "result": "> 100 µM"}
{"SMILES": "C[C@H](Nc1ccc2c(c1)OCCn1cc(N3C(=O)OC[C@H]3C(F)F)nc1-2)C(N)=O", "tested on": "CAL-51", "test": "cell growth or viability, ATP luminescence", "conditions": "5 days", "quantity": "EC50", "result": "1.26 µM"}
{"SMILES": "CC(C)c1cccc(C(C)C)c1N=C1C(=O)N(Cc2ccc(Br)cc2)c2ccccc21", "tested on": "L02", "test": "cell growth or viability, MTT", "conditions": "48 h", "quantity": "IC50", "result": "> 100 µM"}
{"SMILES": "CCOC(=O)C1=C(CN2CCC[C@@H]2C(=O)Nc2ccc(B(O)O)cc2)NC(c2nccs2)=N[C@H]1c1ccc(F)cc1Br", "tested on": "Hepatitis B virus", "test": "viral replication, inhibitor, qPCR", "test system": "HepDES19", "conditions": "72 h", "quantity": "EC50", "result": "0.07 µM"}
